Compound activity as filed in PubChem.
Shown are actives, neighbours in structure and some others; about 2.9% of the full set was active somewhere.
OX1R antag-1 – antagonists of human orexin 1 receptor (OX1R); O43613; OX1R-expressing cells, FRET antagonist read-out; inhibition, % at 6.6 µM; 330,000 tested, 1.8% active; AID 485270; in the data active = inhibition mostly above about 38%, no sharp cut-off; inactive = mostly below about 40%;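 note: 0% = agonist challenge alone and 100% = reference antagonist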
Target sequence (O43613 whole entry, looked up): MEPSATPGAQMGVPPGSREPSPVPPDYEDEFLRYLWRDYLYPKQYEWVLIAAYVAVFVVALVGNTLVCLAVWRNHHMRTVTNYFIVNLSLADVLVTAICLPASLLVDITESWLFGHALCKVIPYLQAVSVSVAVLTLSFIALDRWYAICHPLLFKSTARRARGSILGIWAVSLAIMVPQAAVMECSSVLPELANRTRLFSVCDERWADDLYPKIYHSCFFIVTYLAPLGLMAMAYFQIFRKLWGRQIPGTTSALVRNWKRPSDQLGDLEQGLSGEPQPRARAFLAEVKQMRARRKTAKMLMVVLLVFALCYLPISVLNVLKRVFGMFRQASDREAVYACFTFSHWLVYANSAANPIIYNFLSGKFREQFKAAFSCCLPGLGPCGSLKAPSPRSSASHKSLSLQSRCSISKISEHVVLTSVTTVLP
CHO-K1 Ca antag – counter-screen for M1 antagonists: effect in parental CHO-K1 cells. ATP-induced calcium, Fluo-8 fluorescence. inhibition, % at 3 µM. 360,000 tested, 0.6% active;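 active = inhibition above a per-plate cutoff, the plate's mean sample inhibition plus 3 SD, cut at about 24% in these data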;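 note: 0% = DMSO plus EC80 ATP and 100% = DMSO alone without ATP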
OX1R antag-2 – blocks the human orexin 1 receptor; O43613; CHO/OX1R cells, Fluo-8 calcium fluorescence, orexin A; inhibition, % at 5 µM; 330,000 tested, 0.43% active; AID 434989;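 active = inhibition above its plate's threshold, mean inhibition of all tested compounds on the plate plus 3 SD, cut at about 37% in these data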;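 note: 0% = orexin A challenge wells and 100% = SB-334867-A antagonist wells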
CHO parental Ca – counter-screen: ATP calcium response change in parental CHO cells; 330,000 tested, 0.63% active; parental CHO-K1, ATP-induced calcium, Fluo-8 fluorescence; inhibition, % at 5.6 µM;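 active = inhibition above that plate's mean sample inhibition plus 3 SD, cut at about 26% in these data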;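 note: 0% = ATP-challenged DMSO wells and 100% = DMSO wells without ATP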
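Test system: untransfected parental CHO cell line; also added: ATP stimulus; dosing: 5.6 µM, single dose; signal: calcium-sensitive Fluo-8 fluorescence; measure: percent inhibition of ATP-evoked calcium rise, normalized to controls; benchmarks: low control ATP plus DMSO, high control DMSO only; replication: one well per compound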
CHO-K1 Ca PAM – nonselective activator or artifact in parental CHO-K1 calcium assay; ATP EC20, Fluo-8 calcium fluorescence; 0% at ATP EC20, 100% at ATP max; activation, % at 3 µM; AID 602247; 360,000 tested, 0.02% active;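 active = activation above the run cutoff, the mean activation of all test compounds plus 3 SD, cut at about 40% in these data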;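 note: peak over basal fluorescence ratio in a 140 s read after ATP addition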
M1 ag parental – counter-screen for M1 agonists: effect in parental CHO-K1 cells | Fluo-8 calcium fluorescence; scaled to maximal ATP response, vehicle zero | activation, % at 3 µM | 360,000 tested, 0.48% active; in the data active = activation above about 15%;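 note: untransfected CHO-K1 host cells lacking M1 receptor as counterscreen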
Numbers without * were called inactive; / = no result shown.

SMILES	OX1R antag-1	CHO-K1 Ca antag	OX1R antag-2	CHO parental Ca	CHO-K1 Ca PAM	M1 ag parental
CCOC(=O)C1=C[C@@H](C(C)(C)C)N(S(=O)(=O)c2ccc(C)cc2)[C@H]1c1ccc(C)cc1	/	13	/	/	15	1
O=C(Nc1cccc(C(F)(F)F)c1)Oc1ccc(Cl)c2cccnc12	23	36*	34	62*	-33	16*
COc1ccc(S(=O)(=O)N2CCN(c3nc(-c4cccnc4)nc4ccccc34)CC2)cc1	2	-9	-7	-27	16	2
Cc1ccc2nc(NC(=O)COC(=O)CSc3nc(C)cc(C)n3)sc2c1	7	-3	-12	-25	1	2
O=C(Cc1ccc(F)cc1)Nc1ccc(Cl)cn1	5	0	6	-6	28	1
CC(C)c1ccc(NC(=O)C2C3C=CC4(O3)C2C(=O)N(CCCN2CCOCC2)C4C(=O)NC2CCCCC2)cc1 (stereo unspecified)	23	-7	-28	-13	6	0
Cn1c(=O)n(C)c2cc(NS(=O)(=O)c3ccccc3[N+](=O)[O-])ccc21	4	-5	-6	-8	3	2
COc1ccc(N2CCN(c3ncnc4c3[nH]c3ccccc34)CC2)cc1	89*	8	71*	75*	6	11
CC(C)(C)c1nnc(NC(=O)Cc2ccc(Br)cc2)s1	3	10	-21	-17	-9	0
COc1ccccc1CN1CCC(CNS(=O)(=O)c2cc(-c3cc(C)no3)ccc2OC)CC1	9	-18	-33	-23	1	1
CCCC[n+]1ccn(C2=C([O-])c3ccccc3C(=O)/C2=N\S(=O)(=O)c2ccc(Cl)cc2)c1	47*	-1	-32	-28	8	0
CCc1cc[n+](-c2nc3ccccc3nc2C(=C=[N-])C#N)cc1	74*	8	-14	-2	-3	0
CCOCCNC(=O)c1ccccc1C(=O)NCCOCC	3	30*	-1	9	-3	0
Cc1ccc(SCc2c(C(=O)N/N=C/c3ccoc3)nnn2-c2nonc2N)cc1	45*	-11	20	-19	2	2
CC(=O)OCCNc1cc(Sc2nc3ccccc3[nH]2)c2nonc2c1[N+](=O)[O-]	98*	15	29	48*	6	-1
S=C(NCc1ccccc1)NCc1ccc(CNC(=S)NCc2ccccc2)cc1	2	8	29	48*	11	7
CSc1nsc(N/N=C/c2ccc3c(c2)OCO3)c1C#N	41*	-18	8	12	12	2
Cc1ccc(SCc2c(C(=O)N/N=C/c3ccccc3)nnn2-c2nonc2N)cc1	47	-17	22	-47	22	2
CCCOc1ccc(C(=O)NNC(=S)NC(=O)c2ccccc2[N+](=O)[O-])cc1	7	3	-8	-2	7	15*
COc1ccc(/C=C/c2nnc(NC(=O)C(C)(C)C)s2)cc1	5	4	-27	-25	-3	1
CC(C)Cc1n[nH]c(=O)c2c1nnn2Cc1ccccc1F	-1	-23	-30	-11	15	1
FC(F)(F)c1cccc(NC(=S)NC2CCCC2)c1	31	25*	20	7	-16	9
CCN1C(=C2C(=O)c3ccccc3C2=O)C=Cc2ccccc21	62*	-11	-12	-6	13	2
CCC(=O)Nc1ccc2c(c1)nc1n2CCSC1	9	24*	6	4	-7	0
CSC1=NC(=O)/C(=C/c2ccc(SC)cc2)S1	39*	11	-18	-11	-5	5
SMILES	OX1R antag-1	CHO-K1 Ca antag	OX1R antag-2	CHO parental Ca	CHO-K1 Ca PAM	M1 ag parental
O=C(/C=C/c1cccc([N+](=O)[O-])c1)OCC1CCCO1 (stereo unspecified)	/	-12	/	/	25	1
CCCC(=O)N1CCCC1(C)C(=O)NCc1ccc(SC)cc1 (stereo unspecified)	/	-4	/	/	8	0
CCOc1ccc(C(=O)C[n+]2cccc3cc(C)ccc32)cc1	47*	-6	1	-9	21	2
C=CCNC(=O)c1ccccc1Cl	2	-3	-13	-3	11	19*
O=S(=O)(c1ccccc1)C1CON(Cc2ccccc2)C1c1ccccc1 (stereo unspecified)	50	36*	-13	-9	-17	3
CCOC(=O)c1c(-c2ccccc2)csc1NC(=O)c1ccc(S(=O)(=O)N2CC(C)OC(C)C2)cc1 (stereo unspecified)	0	-4	-8	-14	12	0
Cc1ccccc1CSc1nnc(-c2cccs2)n1Cc1ccco1	69*	-7	8	-37	17	2
COc1ccccc1C(C(=O)NCc1ccccc1)N(C(=O)c1csnn1)C1CC1 (stereo unspecified)	14	-12	-18	-23	-17	2
Cc1cc(C(=O)N/N=C/c2cc(Cl)cc([N+](=O)[O-])c2O)n[nH]1	66*	-3	-17	-2	20	1
CCOc1ccc(NS(=O)(=O)c2ccc(C(=O)N3CC(C)OC(C)C3)cc2)cc1 (stereo unspecified)	0	0	73*	42*	2	41*
CCn1c(=NC(=O)CCS(=O)(=O)c2ccccc2)sc2cccc(OC)c21	25	-5	12	56*	8	2
COc1ccc2c(c1)nc(CN1CCN(CCO)CC1)n2C	11	2	-14	-7	15	0
c1cc2c(cc1-c1[nH]ncc1CN1C[C@H]3CC[C@H]1C3)OCO2	13	-12	-14	-13	16	1
Cc1cccc(-n2ncc(C(=O)NC3CCCC3)c2C2CCN(C(=O)OC(C)(C)C)CC2)c1	1	-13	-34	-30	-1	0
CCOC(=O)C1=CNS(=O)(=O)NC1c1ccc(C[C@H](NC(=O)CNC(=O)CCc2ccccc2)C(N)=O)cc1 (stereo partly specified)	4	-11	-5	-1	10	0
CNC(=S)Nc1ccc(C(N)=O)cc1	1	-4	4	-6	8	1
COc1ccc2nc(NC(=O)Nc3ccccc3OC)sc2c1	66*	-20	14	-12	26	2
COc1ccc(NC(=O)C(C)N2c3cccc4cccc(c34)S2(=O)=O)cc1OC (stereo unspecified)	26	20	-1	41*	-16	4
O=[N+]([O-])c1ccc2c(c1)S(=O)c1ccccc1-2 (stereo unspecified)	75*	7	-6	-28	-13	0
O=C(NNC(=O)c1ccco1)c1ccc(NS(=O)(=O)c2cccs2)cc1	13	10	0	21	-11	0
CCCC(=O)N1CCC1(C)C(=O)NS(=O)(=O)c1cc(C)ccc1F (stereo unspecified)	/	-2	/	/	11	1
CC1(C(=O)Nc2ccc3c(c2)OCO3)CCN1Cc1cccc2c1OCO2 (stereo unspecified)	/	-21	/	/	58*	3
COc1ccc(CCNC(=O)Nc2ccc3c(c2)c(=O)n(C)n3CC=C(C)C)cc1OC	/	-10	/	/	-8	0
Cc1[nH]cnc1C(=O)N/N=C/c1ccc([N+](=O)[O-])s1	71*	-3	-14	4	0	0
